In article PMC8883152 (Translational Vision Science & Technology, 2022):

How the values were obtained:
Assay type in all cases: in vivo, C57BL/6 mice
[1] = tested on: Dex-induced OHT mouse model; experiment: Electroretinography; details: day 21, compared with vehicle-treated group
How it was run: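 Male C57BL/6 mice (11 weeks) received 0.1% dexamethasone eye drops (20 µL/eye) in both eyes three times daily for 2 weeks, continued through dosing. Test compound (0.04% BID), latanoprost (0.005% QD) or both were then given topically for 21 days, doses 5 min apart. ERG was run on both eyes of dark-adapted anaesthetised mice on days 0 and 21. A single white 0.3 log cd·s/m2 flash was used, and b-wave amplitude was measured.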

[2] = tested on: MMP-2/TIMP-2 and MMP-9/TIMP-1 ratios; details: retinal extracts, normalized to α-tubulin
How it was run: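 Three mice per group were used (dexamethasone-induced hypertension, 21 days of topical dosing). Retinas were homogenised in RIPA buffer (pH 8.0) and centrifuged at 14,000g for 30 min at 4°C. Protein (10 µg/lane) was run on 10% SDS-PAGE and blotted. Membranes were probed overnight at room temperature for MMP-2, MMP-9, TIMP-1 and TIMP-2. Bands were detected by ECL densitometry and normalised to α-tubulin, and MMP-2/TIMP-2 and MMP-9/TIMP-1 ratios were calculated.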

[3] = tested on: Dex-induced OHT mouse model; experiment: IOP in dexamethasone-induced ocular hypertension mouse model; details: HL3501 0.04% BID, latanoprost 0.005% QD, or both
How it was run: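 IOP was read with a rebound tonometer on days 0, 1, 3, 5, 7, 10, 14, 17 and 21 in male C57BL/6 mice. Ocular hypertension was pre-induced by 0.1% dexamethasone (20 µL/eye, three times daily, 2 weeks; maintained throughout). Drops were test compound 0.04% BID, latanoprost 0.005% QD, or both 5 min apart, for 21 days. Groups had 8–10 mice. Basal IOP was taken before dexamethasone.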

[4] = tested on: fibronectin and α-SMA expression in the TM; details: after 21 days treatment
How it was run: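 Eye sections from dexamethasone-induced hypertensive C57BL/6 mice (21 days of topical dosing) were used. Sections were incubated overnight at room temperature with fibronectin and α-SMA antibodies (1:200) and washed in 0.1 M PBST. Fluorescent secondary antibodies (1:500) were applied for 1 h. Sections were DAPI-counterstained and imaged by fluorescence microscopy focused on the trabecular meshwork.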

[5] = tested on: RGCs; experiment: Hematoxylin and eosin staining of retinal sections; details: after 21 days treatment, H&E retinal cross-sections
How it was run: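 In dexamethasone-induced hypertensive C57BL/6 mice treated topically for 21 days, eyes were enucleated after euthanasia and fixed in 10% formalin for 24 h. They were paraffin-embedded and sectioned. Retinal sections were stained with hematoxylin (0.1% plus 10% ammonium) for 3–5 min, then 1% eosin Y for 1 min. Slides were dehydrated through ethanol and xylene and scanned to assess RGCs.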

`CC(C)OC(=O)CCC/C=C\C[C@@H]1[C@@H](CC[C@@H](O)CCc2ccccc2)[C@H](O)C[C@@H]1O` [Latanoprost, latanoprost] was tested, and the “b-wave values on day 21 (in words)” value [1] was “did not decrease as much”, the “MMP-2/TIMP-2 ratio (in words)” value [2] was “increased” and the “MMP-9/TIMP-1 ratio (in words)” value [2] was “increased”. The “IOP effect over 3 weeks in Dex-induced OHT mouse model (in words)” value [3] was “consistent IOP-lowering effect”, the “Fibronectin and α-SMA expression in the TM compared with vehicle (in words)” value [4] was “suppressed” and the “RGC loss (in words)” value [5] was “less affected by RGC loss”.
